Reference: ChEMBL document CHEMBL1165982, “Induction of G(2)/M phase arrest and apoptosis by oridonin in human laryngeal carcinoma cells” (J Nat Prod, 2010)
The source made the active and inactive calls. The rule behind the calls is not given here.

Experiments:
HEp-2 [1] = assay: Induction of apoptosis in human Hep2 cells assessed as increase in pro-apoptotic Bax protein at 36 uM after 6 hrs by Western blot analysis; assay type: functional, cell-based
Procedure, shortened: (§1)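 Treatment: 36 µM for 0, 6, 12 or 24 h, alone or with 2.5 mM N-acetylcysteine or 500 U/mL catalase. Lysis 60 min at 4 °C in Hepes pH 7.4/1% Triton X-100 with phosphatase and protease inhibitors, spin 13000g. Lysates run on 12% SDS-PAGE, blotted to nitrocellulose, probed with polyclonal antibodies, HRP/DAB detection. Representative of ≥3 experiments.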

HEp-2 [2] = assay: Induction of apoptosis in human Hep2 cells assessed as fragmented DNA using acridine orange staining at 36 uM after 24 hrs by microscopic analysis in presence of N-acetyl-cysteine ROS scavenger; assay type: functional, cell-based
HEp-2 [3] = assay: Induction of apoptosis in human Hep2 cells assessed as apoptotic bodies using acridine orange staining at 36 uM after 24 hrs by microscopic analysis in presence of N-acetyl-cysteine ROS scavenger; assay type: functional, cell-based
HEp-2 [4] = assay: Induction of apoptosis in human Hep2 cells at 36 uM after 24 hrs by MTT assay in presence of z-DEVD-fmk caspase 3 inhibitor; assay type: functional, cell-based
Procedure, shortened: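 HEp-2 cells in RPMI-1640 with 10% FBS at 37 °C, 5% CO2, seeded at 1.2 × 10^4 cells/well and grown 24 h. Pretreated 1 h with z-DEVD-fmk (5 µM, line 1) or z-VAD-fmk (10 µM, line 2), then exposed to 36 µM agent for 24 h, with DMSO below 0.05%. Cell inhibitory ratio read by MTT; n = 3, mean ± SD.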

HEp-2 [5] = assay: Induction of apoptosis in human Hep2 cells assessed as increase in phospho-cdc25C (ser216) level at 36 uM from 6 to 24 hrs by Western blot analysis; assay type: functional, cell-based; procedure, shortened: as §1
HEp-2 [6] = assay: Induction of ROS generation in human Hep2 cells assessed as ratio of DCF-positive cells at 36 uM after 6 hrs relative to control; assay type: functional
Procedure, shortened: (§2)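 Cells exposed to 36 µM for 0, 3, 6, 12 or 24 h, then loaded with DCF-DA (10 mM as printed) for 15 min at 37 °C. Harvested, resuspended in PBS and read by flow cytometry (ex 480 nm, em 525 nm). Result given as % DCF-positive cells. n = 3.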

HEp-2 [7] = assay: Cytotoxicity against human Hep2 cells at 36 uM after 24 hrs by MTT assay; assay type: functional
Procedure, shortened: (§3)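 Cells seeded at 1.2 × 10^4 per well in 96-well plates, grown 24 h, then treated over 10.7–81 µM for 6, 12, 24, 36 or 48 h. Viability read by MTT. DMSO kept below 0.05%. IC50 taken at 24 h.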

HEp-2 [8] = assay: Induction of ROS generation in human Hep2 cells at 36 uM after 3 hrs relative to control; assay type: functional, cell-based; procedure, shortened: as §2
HEp-2 [9] = assay: Cytotoxicity against human Hep2 cells after 24 hrs by MTT assay; assay type: functional, cell-based; conditions: HEp-2, 24 h; procedure, shortened: as §3
HEp-2 [10] = assay: Cell cycle arrest in human Hep2 cells assessed as accumulation at G2/M phase at 36 uM after 24 hrs using propidium iodide staining by flow cytometry; assay type: functional
Procedure, shortened: (§4)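 ATCC HEp-2 in RPMI-1640 with 10% FBS at 37 °C, 5% CO2, exposed to 36 µM for 0, 6, 12 or 24 h. 1 × 10^6 cells were fixed in 70% ethanol at 4 °C for at least 12 h, then stained on ice in the dark for 30 min with 50 µg/mL PI plus 1 mg/mL RNase A. Read by flow cytometry, ≥10 000 cells per sample. SubG1 counted as the apoptotic fraction. n = 3.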

HEp-2 [11] = assay: Induction of ROS generation in human Hep2 cells assessed as ratio of DCF-positive cells at 36 uM after 24 hrs relative to control; assay type: functional; procedure, shortened: as §2
HEp-2 [12] = assay: Induction of apoptosis in human Hep2 cells assessed as accumulation in G2/M phase using PI staining at 36 uM after 24 hrs by flow cytometeric analysis in presence of N-acetyl-cysteine ROS scavenger; assay type: functional
Procedure, shortened: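 HEp-2 cells were pretreated 1 h with 2.5 mM N-acetylcysteine, then co-incubated with 36 µM for 24 h. They were then fixed in 70% ethanol (≥12 h, 4 °C) and stained on ice in the dark for 30 min with 50 µg/mL PI and 1 mg/mL RNase A. G2/M and subG1 fractions were read by flow cytometry, ≥10 000 cells counted. n = 3.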

HEp-2 [13] = assay: Cell cycle arrest in human Hep2 cells assessed as accumulation at G2/M phase at 36 uM after 6 hrs using propidium iodide staining by flow cytometry; assay type: functional; procedure, shortened: as §4
HEp-2 [14] = assay: Induction of apoptosis in human Hep2 cells assessed as pro-caspase 3 level at 36 uM by Western blot analysis; assay type: functional, cell-based; conditions: TDE = time-dependent effect; procedure, shortened: as §1
HEp-2 [15] = assay: Induction of apoptosis in human Hep2 cells assessed as accumulation in subG1 phase using PI staining by flow cytometeric analysis; assay type: functional; procedure, shortened: as §4
HEp-2 [16] = assay: Induction of apoptosis in human Hep2 cells assessed as increase in pro-apoptotic Bax protein at 36 uM after 24 hrs by Western blot analysis in presence of NAC; assay type: functional, cell-based; procedure, shortened: as §1
HEp-2 [17] = assay: Induction of apoptosis in human Hep2 cells assessed as increase in phospho-cdc25C (ser216) level at 36 uM from 6 to 24 hrs by Western blot analysis in presence of NAC; assay type: functional, cell-based; procedure, shortened: as §1
HEp-2 [18] = assay: Induction of apoptosis in human Hep2 cells assessed as decrease in cdc2 level at 36 uM after 24 hrs by Western blot analysis; assay type: functional, cell-based; conditions: TDE = time-dependent effect; procedure, shortened: as §1
HEp-2 [19] = assay: Induction of apoptosis in human Hep2 cells assessed as cleaved caspase 3 level at 36 uM after 24 hrs by Western blot analysis in presence of CAT; assay type: functional, cell-based; procedure, shortened: as §1
HEp-2 [20] = assay: Induction of apoptosis in human Hep2 cells assessed as decrease in cyclin B level at 36 uM after 24 hrs by Western blot analysis in presence of NAC; assay type: functional, cell-based; procedure, shortened: as §1
HEp-2 [21] = assay: Induction of apoptosis in human Hep2 cells assessed as increase in phospho-cdc2 (Tyr15) level at 36 uM from 6 to 24 hrs by Western blot analysis; assay type: functional, cell-based; procedure, shortened: as §1
HEp-2 [22] = assay: Induction of apoptosis in human Hep2 cells assessed as caspase activated DNase level at 36 uM after 24 hrs by Western blot analysis in presence of CAT; assay type: functional, cell-based; procedure, shortened: as §1
HEp-2 [23] = assay: Induction of apoptosis in human Hep2 cells assessed as increase in p21/WAF1 level at 36 uM after 24 hrs by Western blot analysis; assay type: functional, cell-based; procedure, shortened: as §1
HEp-2 [24] = assay: Induction of apoptosis in human Hep2 cells assessed as increase in p21/WAF1 level at 36 uM after 24 hrs by Western blot analysis in presence of NAC; assay type: functional, cell-based; procedure, shortened: as §1
HEp-2 [25] = assay: Induction of apoptosis in human Hep2 cells assessed as decrease in cyclin B level at 36 uM after 24 hrs by Western blot analysis; assay type: functional, cell-based; conditions: TDE = time-dependent effect; procedure, shortened: as §1

C=C1C(=O)[C@]23[C@H](O)[C@H]1CC[C@H]2[C@@]12CO[C@]3(O)[C@@H](O)[C@@H]1C(C)(C)CC[C@@H]2O [ORIDONIN]
Activity (HEp-2 [1]): Active | Activity (HEp-2 [2]): inactive | Activity (HEp-2 [3]): inactive | Activity (HEp-2 [4]): inactive | Activity (HEp-2 [5]): Active | Activity (HEp-2 [6]): 17.25% | Activity (HEp-2 [7]): 50% | Activity (HEp-2 [8]): Active | IC50 (HEp-2 [9]): 37.1 µM | Activity (HEp-2 [10]): 25.84% | Activity (HEp-2 [11]): 24.86% | Activity (HEp-2 [12]): 14% | Activity (HEp-2 [13]): 32.84% | Activity (HEp-2 [14]): tde | Activity (HEp-2 [15]): 26.57% | Activity (HEp-2 [16]): inactive | Activity (HEp-2 [17]): inactive | Activity (HEp-2 [18]): tde | Activity (HEp-2 [19]): inactive | Activity (HEp-2 [20]): inactive | Activity (HEp-2 [21]): Active | Activity (HEp-2 [22]): inactive | Activity (HEp-2 [23]): inactive | Activity (HEp-2 [24]): inactive | Activity (HEp-2 [25]): tde
